Reference: ChEMBL document CHEMBL4346727, “Synthesis and pharmacological evaluation of novel N-Mannich bases derived from 5,5-diphenyl and 5,5-di(propan-2-yl)imidazolidine-2,4-dione core” (Bioorg Med Chem Lett, 2019)
Activity calls are given as the source filed them. Unless noted, no cut-off for these calls is given here.

Experiments:
[1] = Neurotoxicity in Sprague-Dawley rat at 30 mg/kg, po measured after 4 hr by rotarod test; type: toxicity, organism-based; conditions: in vivo
Procedure, shortened: (§1)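 Rats given one oral dose of 30 mg/kg and tested on the rotarod at 0.25, 0.5, 1, 2, 4 and 6 h.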

[2] = Neurotoxicity in Sprague-Dawley rat at 30 mg/kg, po measured after 2 hr by rotarod test; type: toxicity, organism-based; conditions: in vivo; procedure, shortened: as §1
[3] = Neurotoxicity in Sprague-Dawley rat at 30 mg/kg, po measured after 1 hr by rotarod test; type: toxicity, organism-based; conditions: in vivo; procedure, shortened: as §1
[4] = Neurotoxicity in Sprague-Dawley rat at 30 mg/kg, po measured after 30 mins by rotarod test; type: toxicity, organism-based; conditions: in vivo, 0.5 h; procedure, shortened: as §1
[5] = Neurotoxicity in Sprague-Dawley rat at 30 mg/kg, po measured after 15 mins by rotarod test; type: toxicity, organism-based; conditions: in vivo, 0.25 h; procedure, shortened: as §1
[6] = tested on: Mus musculus; assay: Anticonvulsant activity in CD1 mouse assessed as protection against subcutaneous pentylenetetrazole-induced seizures at 300 mg/kg, ip and measured after 0.5 hrs; type: functional, organism-based
Procedure, shortened: (§2)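 Mice were screened after intraperitoneal doses of 30, 100 and 300 mg/kg in the maximal electroshock and subcutaneous pentylenetetrazole tests, examined at 0.5 and 4 h. The value recorded is the minimum dose showing activity. No activity up to 300 mg/kg is scored as absent.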

[7] = tested on: Mus musculus; assay: Anticonvulsant activity in ip dosed CD1 mouse assessed as protection against 50 mA current-induced seizure and measured after 4 hrs by maximal electroshock seizure test; type: functional; conditions: read-out: MED; procedure, shortened: as §2
[8] = tested on: Mus musculus; assay: Anticonvulsant activity in ip dosed CD1 mouse assessed as protection against 50 mA current-induced seizure and measured after 0.5 hrs by maximal electroshock seizure test; type: functional; conditions: read-out: MED; procedure, shortened: as §2
[9] = tested on: Mus musculus; assay: Anticonvulsant activity in CD1 mouse assessed as protection against subcutaneous pentylenetetrazole-induced seizures at 300 mg/kg, ip and measured after 4 hrs; type: functional, organism-based; procedure, shortened: as §2
[10] = Neurotoxicity in CD1 mouse at 300 mg/kg, ip and measured after 0.5 hrs by rotarod test; type: toxicity, organism-based; conditions: in vivo
Procedure, shortened: (§3)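 Mice dosed intraperitoneally at 30, 100 and 300 mg/kg, then tested on the rotarod at 0.5 h and 4 h. The value recorded is the minimum dose at which neurotoxicity appeared. A dash means no neurotoxicity at the top dose of 300 mg/kg.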

[11] = Neurotoxicity in CD1 mouse at 300 mg/kg, ip and measured after 4 hrs hrs by rotarod test; type: toxicity, organism-based; conditions: in vivo; procedure, shortened: as §3
[12] = tested on: Rattus norvegicus; assay: Anticonvulsant activity in Sprague-Dawley rat assessed as protection against 150 mA current-induced seizure at 30 mg/kg, po measured after 2 hrs by maximal electroshock seizure test; type: functional, organism-based
Procedure, shortened: (§4)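 Rats received 30 mg/kg orally and were given maximal electroshock at 0.25, 0.5, 1, 2, 4 and 6 h. Read-out is the number of rats protected out of four.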

[13] = tested on: Rattus norvegicus; assay: Anticonvulsant activity in Sprague-Dawley rat assessed as protection against 150 mA current-induced seizure at 30 mg/kg, po measured after 1 hr by maximal electroshock seizure test; type: functional, organism-based; procedure, shortened: as §4
[14] = tested on: Rattus norvegicus; assay: Anticonvulsant activity in Sprague-Dawley rat assessed as protection against 150 mA current-induced seizure at 30 mg/kg, po measured after 30 mins by maximal electroshock seizure test; type: functional, organism-based; procedure, shortened: as §4
[15] = tested on: Mus musculus; assay: Anticonvulsant activity in CD1 mouse assessed as protection against 50 mA current-induced seizure at 300 mg/kg, ip and measured after 0.5 hrs by maximal electroshock seizure test; type: functional, organism-based; procedure, shortened: as §2
[16] = tested on: Rattus norvegicus; assay: Anticonvulsant activity in Sprague-Dawley rat assessed as protection against 150 mA current-induced seizure at 30 mg/kg, po measured after 15 mins by maximal electroshock seizure test; type: functional, organism-based; procedure, shortened: as §4
[17] = Neurotoxicity in CD1 mouse at 100 mg/kg, ip measured after 1 hr by rotarod test; conditions: in vivo
[18] = Neurotoxicity in CD1 mouse at 100 mg/kg, ip measured after 2 hrs by rotarod test; conditions: in vivo
[19] = Neurotoxicity in CD1 mouse at 100 mg/kg, ip measured after 4 hrs by rotarod test; conditions: in vivo
[20] = Neurotoxicity in CD1 mouse at 100 mg/kg, ip measured after 15 mins by rotarod test; conditions: in vivo, 0.25 h
[21] = Neurotoxicity in CD1 mouse at 100 mg/kg, ip measured after 30 mins by rotarod test; conditions: in vivo, 0.5 h
[22] = tested on: Mus musculus; assay: Anticonvulsant activity in CD1 mouse assessed as protection against 32 mA current-induced seizure at 100 mg/kg, ip measured after 2 hrs by 6 Hz psychomotor seizure test
[23] = Neurotoxicity in ip dosed CD1 mouse and measured after 4 hrs by rotarod test; type: toxicity, organism-based; conditions: in vivo; procedure, shortened: as §3
[24] = Neurotoxicity in ip dosed CD1 mouse and measured after 0.5 hrs by rotarod test; type: toxicity, organism-based; conditions: in vivo; procedure, shortened: as §3
[25] = tested on: Rattus norvegicus; assay: Anticonvulsant activity in Sprague-Dawley rat assessed as protection against 150 mA current-induced seizure at 30 mg/kg, po measured after 4 hrs by maximal electroshock seizure test; type: functional, organism-based; procedure, shortened: as §4
[26] = tested on: Mus musculus; assay: Anticonvulsant activity in CD1 mouse assessed as protection against 32 mA current-induced seizure at 100 mg/kg, ip measured after 30 mins by 6 Hz psychomotor seizure test
[27] = tested on: Mus musculus; assay: Anticonvulsant activity in CD1 mouse assessed as protection against 32 mA current-induced seizure at 100 mg/kg, ip measured after 15 mins by 6 Hz psychomotor seizure test
[28] = tested on: Mus musculus; assay: Anticonvulsant activity in ip dosed CD1 mouse assessed as protection against subcutaneous pentylenetetrazole-induced seizures and measured after 4 hrs; type: functional; conditions: CD1, 4 h, read-out: MED; procedure, shortened: as §2
[29] = tested on: Mus musculus; assay: Anticonvulsant activity in CD1 mouse assessed as protection against 50 mA current-induced seizure at 300 mg/kg, ip and measured after 4 hrs by maximal electroshock seizure test; type: functional, organism-based; procedure, shortened: as §2

| SMILES | Activity [1] | Activity [2] | Activity [3] | Activity [4] | Activity [5] | MED [6] | minimal effective dose [7] [mg/kg] | minimal effective dose [8] [mg/kg] | Activity [9] | Activity [10] | Activity [11] | Activity [13] | Activity [15] | Activity [16] | minimal neurotoxic dose [24] [mg/kg] | also measured |
| --- | --- | --- | --- | --- | --- | --- | --- | --- | --- | --- | --- | --- | --- | --- | --- | --- |
| O=C1NC(c2ccccc2)(c2ccccc2)C(=O)N1CN1CCN(c2ccccc2)CC1 | Non-Toxic | Non-Toxic | Non-Toxic | Non-Toxic | Non-Toxic | inactive | 100 | 300 | inactive | Non-Toxic | Non-Toxic |  |  |  |  |  |
| O=C1NC(c2ccccc2)(c2ccccc2)C(=O)N1CN1CCN(Cc2ccccc2)CC1 | Non-Toxic | Non-Toxic | Non-Toxic | Non-Toxic | Non-Toxic | inactive | 100 | 300 | inactive | Non-Toxic | Non-Toxic | inactive |  |  |  | Activity [12]: inactive |
| O=C1NC(c2ccccc2)(c2ccccc2)C(=O)N1CN1CCN(c2cccc(Cl)c2)CC1 | Non-Toxic | Non-Toxic | Non-Toxic | Non-Toxic | Non-Toxic | inactive | 100 |  | inactive | Non-Toxic | Non-Toxic |  | inactive |  |  | Activity [14]: inactive |
| O=C1NC(c2ccccc2)(c2ccccc2)C(=O)N1CN1CCN(c2ccccc2F)CC1 | Non-Toxic | Non-Toxic | Non-Toxic | Non-Toxic | Non-Toxic | inactive | 30 |  | inactive | Non-Toxic | Non-Toxic |  | inactive | inactive |  | Activity [17]: Non-Toxic; Activity [18]: Non-Toxic; Activity [19]: Non-Toxic; Activity [20]: Non-Toxic; Activity [21]: Non-Toxic; Activity [22]: Active |
| CC(C)C1(C(C)C)NC(=O)N(CN2CCN(c3ccc(F)cc3)CC2)C1=O |  |  |  |  |  | inactive | 100 |  | inactive |  |  |  | inactive |  | 300 | MTC [23]: 300 mg/kg |
| O=C1NC(c2ccccc2)(c2ccccc2)C(=O)N1CN1CCN(c2ccc(F)cc2)CC1 | Non-Toxic | Non-Toxic | Non-Toxic | Non-Toxic | Non-Toxic | inactive | 100 |  | inactive | Non-Toxic | Non-Toxic | inactive | inactive | inactive |  | Activity [12]: inactive |
| O=C1NC(c2ccccc2)(c2ccccc2)C(=O)N1CN1CCN(c2cccc(C(F)(F)F)c2)CC1 | Non-Toxic | Non-Toxic | Non-Toxic | Non-Toxic | Non-Toxic | inactive | 100 | 300 | inactive | Non-Toxic | Non-Toxic | Active |  | inactive |  | Activity [25]: Active; Activity [12]: Active; Activity [17]: Non-Toxic; Activity [18]: Non-Toxic; Activity [19]: Non-Toxic; Activity [20]: Non-Toxic; Activity [21]: Non-Toxic; Activity [22]: Active; Activity [26]: inactive; Activity [27]: inactive |
| CC(C)C1(C(C)C)NC(=O)N(CN2CCN(c3ccccc3F)CC2)C1=O |  |  |  |  |  | inactive | 100 | 100 |  |  |  |  |  |  | 300 | MTC [23]: 300 mg/kg; minimal effective dose [28]: 100 mg/kg |
| CC(C)C1(C(C)C)NC(=O)N(CN2CCN(c3cccc(Cl)c3)CC2)C1=O | Non-Toxic | Non-Toxic | Non-Toxic | Non-Toxic | Non-Toxic | inactive | 100 | 100 | inactive | Non-Toxic | Non-Toxic | inactive |  | inactive |  | Activity [14]: inactive |
| CC(C)C1(C(C)C)NC(=O)N(CN2CCN(C)CC2)C1=O |  |  |  |  |  | inactive |  | 300 | inactive |  | Non-Toxic |  |  |  | 300 | Activity [29]: inactive |
| CC(C)C1(C(C)C)NC(=O)N(CN2CCN(c3cccc(C(F)(F)F)c3)CC2)C1=O | Non-Toxic | Non-Toxic | Non-Toxic | Non-Toxic | Non-Toxic | inactive | 100 |  | inactive | Non-Toxic | Non-Toxic |  | inactive | inactive |  | Activity [17]: Non-Toxic; Activity [18]: Non-Toxic; Activity [19]: Non-Toxic; Activity [20]: Non-Toxic; Activity [21]: Non-Toxic; Activity [27]: inactive |
| CC(C)C1(C(C)C)NC(=O)N(CN2CCN(Cc3ccccc3)CC2)C1=O |  |  |  |  |  | inactive |  |  | inactive |  | Non-Toxic |  | inactive |  | 300 | Activity [29]: inactive |
